Converted amounts (≈) assume the structure as drawn.
What was measured:
Type in all cases: functional
Rhizopus [1] = assay: Antifungal activity against Rhizopus spp after 48 hrs
In short: (§1)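 Broth microdilution per CLSI M38-A, with plates incubated at 35°C and read at 24 and 48 h. Final well concentrations were 0.03 to 16 µg/ml for four agents and 0.250 to 256 µg/ml for the echinocandin. The MIC was the lowest concentration giving complete growth inhibition (MIC-0). For the echinocandin, the MEC was also read as the lowest concentration showing abnormal growth. QC strains were A. flavus ATCC 204304 and A. fumigatus ATCC 204305.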

Absidia [2] = assay: Antifungal activity against Absidia spp after 24 hrs; in short: as §1
Rhizomucor [3] = assay: Antifungal activity against Rhizomucor spp after 24 hrs; in short: as §1
Cunninghamella [4] = assay: Antifungal activity against Cunninghamella spp after 48 hrs; in short: as §1
Syncephalastrum [5] = assay: Antifungal activity against Syncephalastrum spp after 48 hrs; in short: as §1
Cunninghamella [6] = assay: Antifungal activity against Cunninghamella spp after 24 hrs; in short: as §1
Absidia [7] = assay: Antifungal activity against Absidia spp after 48 hrs; in short: as §1
Rhizopus [8] = assay: Antifungal activity against Rhizopus spp after 24 hrs; in short: as §1
Syncephalastrum [9] = assay: Antifungal activity against Syncephalastrum spp after 24 hrs; in short: as §1
Rhizomucor [10] = assay: Antifungal activity against Rhizomucor spp after 48 hrs; in short: as §1
Mucor [11] = assay: Antifungal activity against Mucor spp after 24 hrs; in short: as §1
Mucor [12] = assay: Antifungal activity against Mucor spp after 48 hrs; in short: as §1

| Structure (SMILES) | MIC50 (Rhizopus [1]) | MIC90 (Rhizopus [1]) | MIC50 (Absidia [2]) | MIC90 (Absidia [2]) | MIC50 (Rhizomucor [3]) | MIC90 (Rhizomucor [3]) | MIC50 (Cunninghamella [4]) | MIC90 (Cunninghamella [4]) | MIC50 (Syncephalastrum [5]) | MIC90 (Syncephalastrum [5]) | MIC50 (Cunninghamella [6]) | MIC90 (Cunninghamella [6]) | MIC50 (Absidia [7]) | MIC90 (Absidia [7]) | MIC50 (Rhizopus [8]) | MIC90 (Rhizopus [8]) | MIC50 (Syncephalastrum [9]) | MIC90 (Syncephalastrum [9]) | MIC50 (Rhizomucor [10]) | MIC90 (Rhizomucor [10]) | further results |
| --- | --- | --- | --- | --- | --- | --- | --- | --- | --- | --- | --- | --- | --- | --- | --- | --- | --- | --- | --- | --- | --- |
| C[C@@H](c1ncncc1F)[C@](O)(Cn1cncn1)c1ccc(F)cc1F [VORICONAZOLE] | 16 µg/mL (≈ 45.8 µM) | > 16 µg/mL | > 16 µg/mL | > 16 µg/mL | 16 µg/mL (≈ 45.8 µM) | 16 µg/mL (≈ 45.8 µM) | > 16 µg/mL | > 16 µg/mL | > 16 µg/mL | > 16 µg/mL | > 16 µg/mL | > 16 µg/mL | > 16 µg/mL | > 16 µg/mL | 16 µg/mL (≈ 45.8 µM) | 16 µg/mL (≈ 45.8 µM) | 4 µg/mL (≈ 11.5 µM) | > 16 µg/mL | > 16 µg/mL | > 16 µg/mL | MIC50 (Mucor [11]): > 16 µg/mL; MIC90 (Mucor [11]): > 16 µg/mL; MIC50 (Mucor [12]): > 16 µg/mL; MIC90 (Mucor [12]): > 16 µg/mL |
| CC[C@@H]([C@H](C)O)n1ncn(-c2ccc(N3CCN(c4ccc(OC[C@@H]5CO[C@@](Cn6cncn6)(c6ccc(F)cc6F)C5)cc4)CC3)cc2)c1=O [POSACONAZOLE] | 0.5 µg/mL (≈ 0.713 µM) | 1 µg/mL (≈ 1.43 µM) | 0.5 µg/mL (≈ 0.713 µM) | 1 µg/mL (≈ 1.43 µM) | 0.5 µg/mL (≈ 0.713 µM) | 0.5 µg/mL (≈ 0.713 µM) | 0.5 µg/mL (≈ 0.713 µM) | 0.5 µg/mL (≈ 0.713 µM) | 0.5 µg/mL (≈ 0.713 µM) | 0.5 µg/mL (≈ 0.713 µM) | 0.5 µg/mL (≈ 0.713 µM) | 0.5 µg/mL (≈ 0.713 µM) | 0.5 µg/mL (≈ 0.713 µM) | > 16 µg/mL | 0.5 µg/mL (≈ 0.713 µM) | 0.5 µg/mL (≈ 0.713 µM) | 0.25 µg/mL (≈ 0.357 µM) | 0.5 µg/mL (≈ 0.713 µM) | 2 µg/mL (≈ 2.85 µM) | 2 µg/mL (≈ 2.85 µM) | MIC50 (Mucor [11]): 0.5 µg/mL (≈ 0.713 µM); MIC90 (Mucor [11]): 2 µg/mL (≈ 2.85 µM); MIC50 (Mucor [12]): 0.5 µg/mL (≈ 0.713 µM); MIC90 (Mucor [12]): 2 µg/mL (≈ 2.85 µM) |

Continued, in another order:

| MIC50 (Rhizopus [1]) | MIC90 (Rhizopus [1]) | MIC50 (Absidia [2]) | MIC90 (Absidia [2]) | MIC50 (Rhizomucor [3]) | MIC90 (Rhizomucor [3]) | MIC50 (Cunninghamella [4]) | MIC90 (Cunninghamella [4]) | MIC50 (Syncephalastrum [5]) | MIC90 (Syncephalastrum [5]) | MIC50 (Cunninghamella [6]) | MIC90 (Cunninghamella [6]) | MIC50 (Absidia [7]) | MIC90 (Absidia [7]) | MIC50 (Rhizopus [8]) | MIC90 (Rhizopus [8]) | MIC50 (Syncephalastrum [9]) | MIC90 (Syncephalastrum [9]) | MIC50 (Rhizomucor [10]) | MIC90 (Rhizomucor [10]) | Structure (SMILES) | further results |
| --- | --- | --- | --- | --- | --- | --- | --- | --- | --- | --- | --- | --- | --- | --- | --- | --- | --- | --- | --- | --- | --- |
| 1 µg/mL (≈ 1.08 µM) | 2 µg/mL (≈ 2.16 µM) | 1 µg/mL (≈ 1.08 µM) | 4 µg/mL (≈ 4.33 µM) | 1 µg/mL (≈ 1.08 µM) | 1 µg/mL (≈ 1.08 µM) | 2 µg/mL (≈ 2.16 µM) | > 16 µg/mL | 0.125 µg/mL (≈ 0.135 µM) | 2 µg/mL (≈ 2.16 µM) | 2 µg/mL (≈ 2.16 µM) | 4 µg/mL (≈ 4.33 µM) | 0.5 µg/mL (≈ 0.541 µM) | 4 µg/mL (≈ 4.33 µM) | 1 µg/mL (≈ 1.08 µM) | 2 µg/mL (≈ 2.16 µM) | 0.125 µg/mL (≈ 0.135 µM) | 1 µg/mL (≈ 1.08 µM) | 1 µg/mL (≈ 1.08 µM) | 1 µg/mL (≈ 1.08 µM) | C[C@@H]1[C@H](O)[C@@H](C)/C=C/C=C/C=C/C=C/C=C/C=C/C=C/[C@H](O[C@@H]2O[C@H](C)[C@@H](O)[C@H](N)[C@@H]2O)C[C@@H]2O[C@](O)(C[C@@H](O)C[C@@H](O)[C@H](O)CC[C@@H](O)C[C@@H](O)CC(=O)O[C@H]1C)C[C@H](O)[C@H]2C(=O)O [AMPHOTERICIN B] | MIC50 (Mucor [11]): 1 µg/mL (≈ 1.08 µM); MIC90 (Mucor [11]): 1 µg/mL (≈ 1.08 µM); MIC50 (Mucor [12]): 1 µg/mL (≈ 1.08 µM); MIC90 (Mucor [12]): 2 µg/mL (≈ 2.16 µM) |
| 4 µg/mL (≈ 5.67 µM) | > 16 µg/mL | 1 µg/mL (≈ 1.42 µM) | > 16 µg/mL | 2 µg/mL (≈ 2.83 µM) | 2 µg/mL (≈ 2.83 µM) | 1 µg/mL (≈ 1.42 µM) | 4 µg/mL (≈ 5.67 µM) | 1 µg/mL (≈ 1.42 µM) | 8 µg/mL (≈ 11.3 µM) | 1 µg/mL (≈ 1.42 µM) | 4 µg/mL (≈ 5.67 µM) | 1 µg/mL (≈ 1.42 µM) | > 16 µg/mL | 1 µg/mL (≈ 1.42 µM) | > 16 µg/mL | 1 µg/mL (≈ 1.42 µM) | 1 µg/mL (≈ 1.42 µM) | > 16 µg/mL | > 16 µg/mL | CCC(C)n1ncn(-c2ccc(N3CCN(c4ccc(OCC5COC(Cn6cncn6)(c6ccc(Cl)cc6Cl)O5)cc4)CC3)cc2)c1=O (stereo unspecified) [ITRACONAZOLE] | MIC50 (Mucor [11]): 1 µg/mL (≈ 1.42 µM); MIC90 (Mucor [11]): > 16 µg/mL; MIC50 (Mucor [12]): 4 µg/mL (≈ 5.67 µM); MIC90 (Mucor [12]): > 16 µg/mL |
| > 256 µg/mL | > 256 µg/mL | 256 µg/mL (≈ 234 µM) | > 256 µg/mL | 256 µg/mL (≈ 234 µM) | 256 µg/mL (≈ 234 µM) | 256 µg/mL (≈ 234 µM) | > 256 µg/mL | 256 µg/mL (≈ 234 µM) | > 256 µg/mL | 256 µg/mL (≈ 234 µM) | > 256 µg/mL | > 256 µg/mL | > 256 µg/mL | > 256 µg/mL | > 256 µg/mL | 256 µg/mL (≈ 234 µM) | > 256 µg/mL | > 256 µg/mL | > 256 µg/mL | CC[C@H](C)C[C@H](C)CCCCCCCCC(=O)N[C@H]1C[C@@H](O)[C@@H](NCCN)NC(=O)[C@@H]2[C@@H](O)CCN2C(=O)[C@H]([C@H](O)CCN)NC(=O)[C@H]([C@H](O)[C@@H](O)c2ccc(O)cc2)NC(=O)[C@@H]2C[C@@H](O)CN2C(=O)[C@H]([C@@H](C)O)NC1=O [CASPOFUNGIN] | minimal effective concentration (Rhizopus [1]; read-out: MEC): 256 µg/mL; minimal effective concentration (Absidia [2]; read-out: MEC): 64 µg/mL; minimal effective concentration (Rhizomucor [3]; read-out: MEC): 32 µg/mL; minimal effective concentration (Cunninghamella [4]; read-out: MEC): 128 µg/mL; minimal effective concentration (Syncephalastrum [5]; read-out: MEC): > 256 µg/mL; minimal effective concentration (Cunninghamella [6]; read-out: MEC): 128 µg/mL; minimal effective concentration (Absidia [7]; read-out: MEC): 256 µg/mL; minimal effective concentration (Rhizopus [8]; read-out: MEC): 128 µg/mL; minimal effective concentration (Syncephalastrum [9]; read-out: MEC): 8 µg/mL; minimal effective concentration (Rhizomucor [10]; read-out: MEC): 64 µg/mL; MIC50 (Mucor [11]): 256 µg/mL (≈ 234 µM); MIC90 (Mucor [11]): > 256 µg/mL; minimal effective concentration (Mucor [11]; read-out: MEC): 128 µg/mL; MIC50 (Mucor [12]): > 256 µg/mL; MIC90 (Mucor [12]): > 256 µg/mL |
